In one assay the target is Transcription factor p65 (Homo sapiens, UniProt Q04206). In words: Inhibition of NFkappa p65 in nuclear extract of human HeLa cells assessed as blockade of NFkappa p65 binding to biotinylated-consesus sequence by ELISA. It counts as cell-free. (An ELISA detects its analyte on a solid surface through an enzyme-linked reagent.)
Assay [1] relates to HT-29. In words: Cytotoxicity against human HT-29 cells after 3 days by sulforhodamine B assay. It counts as functional. Conditions: HT-29, 72 h, read-out: ED50 (the source's name). A digest of the protocol:
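Trypsinized HT-29 cells seeded in 96-well plates and exposed to serial DMSO dilutions, with a DMSO negative control and a paclitaxel positive control. Incubated 3 days at 37 °C, 5% CO2, then fixed, stained with sulforhodamine B, lysed in tris base and read at 515 nm. ED50 from nonlinear regression. Run in triplicate, two independent experiments.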

The test system of assay [2] is HT-29. Briefly: Effect on mitochondrial membrane potential in human HT-29 cells after 2 hrs using JC-1 staining by fluorescence assay. Conditions: HT-29, 2 h. The class given is functional, cell-based.
Another assay deals with MDA-MB-435. In words: Antitumor activity against human MDA-MB-435 cells at 20 mg/kg, ip by in-vivo hallow fiber model. More on the design: dose 20 mg/kg. It counts as functional, organism-based.
For another assay, the system named is MCF7. Briefly: Antitumor activity against human MCF7 cells at 20 mg/kg, ip by in-vivo hallow fiber model. More on the design: dose 20 mg/kg. The class given is functional, organism-based.
Assay [3] has as its system HT-29. In words: Antitumor activity against human HT-29 cells at 20 mg/kg, ip by in-vivo hallow fiber model. It counts as functional, organism-based. Set-up: dose 20 mg/kg.

Activity calls are given as the source filed them. No cut-off for these calls is given here. Some results are limits rather than exact numbers.

Sequence of Transcription factor p65 (Q04206 whole entry): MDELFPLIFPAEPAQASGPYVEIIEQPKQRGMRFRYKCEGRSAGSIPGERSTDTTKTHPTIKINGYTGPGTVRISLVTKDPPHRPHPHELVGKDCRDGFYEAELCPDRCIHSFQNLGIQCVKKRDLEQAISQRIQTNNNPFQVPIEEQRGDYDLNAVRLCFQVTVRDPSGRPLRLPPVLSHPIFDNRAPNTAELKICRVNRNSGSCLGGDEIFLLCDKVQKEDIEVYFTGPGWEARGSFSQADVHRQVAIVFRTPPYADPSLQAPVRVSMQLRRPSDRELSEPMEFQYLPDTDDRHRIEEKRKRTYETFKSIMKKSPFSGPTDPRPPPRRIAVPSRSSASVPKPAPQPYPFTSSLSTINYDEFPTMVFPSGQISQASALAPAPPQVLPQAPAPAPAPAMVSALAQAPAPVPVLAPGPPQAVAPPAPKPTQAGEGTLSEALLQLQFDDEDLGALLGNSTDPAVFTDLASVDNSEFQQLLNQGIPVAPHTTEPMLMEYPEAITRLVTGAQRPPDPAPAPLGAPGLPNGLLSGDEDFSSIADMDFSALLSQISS

On to `CC(=O)Oc1ccc2oc3c(C/C=C(\C)CCC=C(C)C)c(OC(C)=O)c(CC=C(C)C)c(O)c3c(=O)c2c1`, for which, on Transcription factor p65, the IC50 was > 10 µM. Also, the EC50 in the assay with HT-29 [1] is > 10 µM.

As to `CC(C)=CCc1c(O)c(CC=C(C)C)c2oc3ccc(O)cc3c(=O)c2c1O`, the IC50 on Transcription factor p65 is 2.9 µM. The EC50 in the assay on HT-29 [1] is > 10 µM.

For the molecule `CC(C)=CC[C@]12OC(C)(C)[C@H]3C[C@H](C=C4C(=O)c5c(O)cc(O)cc5O[C@@]431)C2=O` [COCHINCHINOXANTHONE], the IC50 on Transcription factor p65 was > 10 µM; with HT-29 [2] it was 3.3 µM. Also, the EC50 in the assay with HT-29 [1] amounted to 5.8 µM.

As to `COc1c(O)cc2oc3cc(O)c4c(c3c(=O)c2c1CCC(C)(C)O)OC(C)(C)CC4`, the EC50 in the assay on HT-29 [1] was > 10 µM. The IC50 in the assay with HT-29 [2] is > 10 µM.

As for `COc1c(O)cc2oc3cc(O)c(CC=C(C)C)c(O)c3c(=O)c2c1CC=C(C)C` [MANGOSTIN], the IC50 on Transcription factor p65 was > 10 µM; in the assay on HT-29 [2], 0.2 µM. Also, the EC50 with HT-29 [1] amounted to 4.1 µM.

`COc1c(O)cc2oc3cc4c(c(O)c3c(=O)c2c1CCC(C)(C)OC=O)CCC(C)(C)O4`: the EC50 in the assay on HT-29 [1] was 4.4 µM. Further, the IC50 in the assay on HT-29 [2] was > 10 µM.

With `COc1ccc2oc3c(C/C=C(\C)CCC=C(C)C)c(O)c(CC=C(C)C)c(O)c3c(=O)c2c1`, the IC50 on Transcription factor p65 and with HT-29 [2] was > 10 µM in each case.

For the molecule `COc1c(O)cc2oc3cc4c(c(O)c3c(=O)c2c1CCC(C)(C)O)CCC(C)(C)O4`, in the assay with HT-29 [1], the EC50 amounted to 4.4 µM. Besides, in the assay with HT-29 [2], the IC50 is > 10 µM.

In the case of `COc1c(O)cc2oc3cc(OC(C)=O)c(CC=C(C)C)c(O)c3c(=O)c2c1CC=C(C)C`, on Transcription factor p65, the IC50 was > 10 µM. In the assay on HT-29 [1], the EC50 stood at 8.8 µM.

Take `COc1ccc2oc3c(C/C=C(\C)CCC=C(C)C)c(OC)c(CC=C(C)C)c(O)c3c(=O)c2c1`: the IC50 at Transcription factor p65 was > 10 µM. Also, the EC50 with HT-29 [1] was > 10 µM.

Consider `CC(C)=CCC/C(C)=C/Cc1c(O)c(CC=C(C)C)c(O)c2c(=O)c3cc(OC(=O)c4ccccc4)ccc3oc12`, for which the IC50 at Transcription factor p65 and in the assay on HT-29 [2] was > 10 µM each time.

For the molecule `COc1c(OC(C)=O)cc2oc3cc(OC(C)=O)c(CC=C(C)C)c(O)c3c(=O)c2c1CC=C(C)C`, the inhibition result in the assay with MDA-MB-435, in the assay with MCF7 and in the assay on HT-29 [3] was “inactive” each time. Besides, the values for the IC50 on Transcription factor p65 and in the assay on HT-29 [2] were > 10 µM and 1.8 µM, respectively. Moreover, the EC50 in the assay on HT-29 [1] is 1 µM.

Consider `CC(C)=CCC/C(C)=C/Cc1c(O)c2c(c3c(=O)c4cc(O)ccc4oc13)OC(C)(C)[C@@H](O)C2` [COCHINENSOXANTHONE], for which the EC50 in the assay with HT-29 [1] is > 10 µM.

For the molecule `COc1cc2oc3c(C)c(OC)c(CC=C(C)C)c(O)c3c(=O)c2c(CC=C(C)C)c1OC`, the IC50 on Transcription factor p65 was > 10 µM; in the assay with HT-29 [2], 1.4 µM. The EC50 with HT-29 [1] is > 10 µM.

As to `COc1cc2oc3cc(OC)c(OC)c(CC=C(C)C)c3c(=O)c2c(O)c1CC=C(C)C`, the IC50 at Transcription factor p65 was > 10 µM; with HT-29 [2], 0.9 µM. Further, the EC50 with HT-29 [1] is > 10 µM.

In the case of `COc1c(OC(C)=O)cc2oc3cc(OC(C)=O)c(CC=C(C)C)c(OC(C)=O)c3c(=O)c2c1CC=C(C)C`, on Transcription factor p65, the IC50 was > 10 µM. The EC50 in the assay on HT-29 [1] was 6 µM.

For `CC(C)=CCC/C(C)=C/Cc1c(O)c(CC=C(C)C)c(O)c2c(=O)c3cc(O)ccc3oc12` [COCHINCHINONE A], the IC50 on Transcription factor p65 and in the assay on HT-29 [2] was > 10 µM in each case. Moreover, the EC50 with HT-29 [1] was > 10 µM.

Take `CC(=O)O[C@H]1C(=O)[C@@]2(C)[C@H]([C@H](OC(=O)c3ccccc3)[C@]3(O)C[C@H](OC(=O)[C@H](O)[C@@H](NC(=O)c4ccccc4)c4ccccc4)C(C)=C1C3(C)C)[C@]1(OC(C)=O)CO[C@@H]1C[C@@H]2O` [PACLITAXEL]: in the assay with HT-29 [1], the EC50 was determined as 0.0001 µM.

For `CC(C)=CCc1c(O)cc2oc3cc(O)c(O)c(CC=C(C)C)c3c(=O)c2c1O`, the EC50 with HT-29 [1] was found to be 4 µM. In addition, the IC50 with HT-29 [2] was > 10 µM.

As to `COc1c(OC(=O)c2ccccc2)cc2oc3cc(O)c(CC=C(C)C)c(O)c3c(=O)c2c1CC=C(C)C`, the IC50 on Transcription factor p65 and in the assay with HT-29 [2] was > 10 µM throughout. For the same molecule, the EC50 in the assay on HT-29 [1] came to 1.9 µM.

As usually defined, the IC50 is the concentration that gives 50% inhibition.

For the origin of these results see ChEMBL document CHEMBL1782007, “Cytotoxic and NF-κB inhibitory constituents of the stems of Cratoxylum cochinchinense and their semisynthetic analogues” (J Nat Prod, 2011).
